Data published in ChEMBL document CHEMBL1148541, “Biological evaluation of 1-alkyl-3-phenylthioureas as orally active HDL-elevating agents” (Bioorg Med Chem Lett, 2006).
pEC50: −log10 of the molar value.

Key:
Rattus norvegicus [1] = assay: Triglyceride level in cholesterol-fed male rats at 62 mg/kg/day relative to control; type: functional
Outline: (§1)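 Male Sprague–Dawley rats on a cholesterol diet, in groups of six, received the compound in the diet ad libitum for 8 days. Serum triglycerides are expressed as % change relative to untreated controls, with significance at p < 0.05 versus controls.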

Rattus norvegicus [2] = assay: Increase of Apolipoprotein A-I level in cholesterol-fed male rats at 62 mg/kg/day relative to control; type: functional
Outline: (§2)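 Drug mixed into diet, fed ad libitum for 8 days to groups of six male Sprague–Dawley rats on a cholesterol diet. Serum Apo A-I measured by SDS–polyacrylamide gel electrophoresis or by rat competition ELISA. Reported as % change versus untreated controls, with significance set at p < 0.05.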

Rattus norvegicus [3] = assay: Increase of total cholesterol level in cholesterol-fed male rats at 62 mg/kg/day relative to control; type: functional
Outline: (§3)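 Dietary (ad libitum) dosing of groups of six male Sprague–Dawley rats on a cholesterol diet for 8 days. Serum total cholesterol was quantitated enzymatically by a colorimetric method and expressed as % change relative to untreated controls, with significance at p < 0.05.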

Rattus norvegicus [4] = assay: Weight gain in cholesterol-fed male rats at 62 mg/kg/day relative to control; type: functional
Outline: (§4)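 Groups of six male Sprague–Dawley rats on a cholesterol diet received the compound in the diet, ad libitum, over 8 days. Body weight gain is reported as % change relative to untreated controls.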

Rattus norvegicus [5] = species: Rattus norvegicus; assay: Increase in liver enzyme Aspartate aminotransferase; type: functional; parameters: concentration or dose not given beside the values
[6] = biological target: T1, Peroxisome proliferator-activated receptor alpha (Rattus norvegicus, UniProt P37230); assay: Activity against PPAR-alpha
T1 sequence (P37230 whole entry): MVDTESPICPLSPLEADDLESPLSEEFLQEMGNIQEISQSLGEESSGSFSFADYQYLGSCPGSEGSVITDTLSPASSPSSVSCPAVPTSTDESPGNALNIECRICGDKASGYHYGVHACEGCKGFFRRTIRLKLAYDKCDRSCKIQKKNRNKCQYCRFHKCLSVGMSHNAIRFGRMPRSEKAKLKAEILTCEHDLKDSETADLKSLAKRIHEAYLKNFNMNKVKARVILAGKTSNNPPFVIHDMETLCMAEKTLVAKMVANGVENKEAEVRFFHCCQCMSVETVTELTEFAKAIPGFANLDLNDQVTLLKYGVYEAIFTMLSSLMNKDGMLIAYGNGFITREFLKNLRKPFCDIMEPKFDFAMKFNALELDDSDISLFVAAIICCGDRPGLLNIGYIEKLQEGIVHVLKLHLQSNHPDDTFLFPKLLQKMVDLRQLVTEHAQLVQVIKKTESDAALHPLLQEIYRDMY

Rattus norvegicus [7] = species: Rattus norvegicus; assay: Increase in liver enzyme Alkaline phosphatase; type: functional; parameters: concentration or dose not given beside the values
Rattus norvegicus [8] = assay: Increase of HDL level in cholesterol-fed male rats by FPLC method at 62 mg/kg/day relative to control; type: functional
Outline: (§5)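 Groups of six male Sprague–Dawley rats on a cholesterol diet received drug in the diet, ad libitum, for 8 days. Serum lipoproteins separated by FPLC, adapted for robotic automation, and cholesterol quantitated enzymatically by colorimetry. HDL given as % change versus untreated controls, with significance set at p < 0.05.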

[9] = biological target: T2, Peroxisome proliferator-activated receptor delta (Homo sapiens, UniProt Q03181); assay: Activity against PPAR-delta
T2 sequence (Q03181 whole entry): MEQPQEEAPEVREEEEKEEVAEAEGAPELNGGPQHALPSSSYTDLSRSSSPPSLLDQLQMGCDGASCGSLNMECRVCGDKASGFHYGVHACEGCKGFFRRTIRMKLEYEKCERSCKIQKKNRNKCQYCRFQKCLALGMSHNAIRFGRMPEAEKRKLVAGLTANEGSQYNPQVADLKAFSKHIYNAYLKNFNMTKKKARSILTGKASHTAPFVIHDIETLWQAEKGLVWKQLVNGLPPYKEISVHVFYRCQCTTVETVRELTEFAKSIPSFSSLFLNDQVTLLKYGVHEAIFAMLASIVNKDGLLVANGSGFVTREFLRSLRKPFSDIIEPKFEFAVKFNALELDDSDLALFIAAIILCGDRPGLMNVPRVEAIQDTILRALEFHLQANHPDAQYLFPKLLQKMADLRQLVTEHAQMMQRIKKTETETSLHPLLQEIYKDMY

Rattus norvegicus [10] = assay: Increase of HDL level in cholesterol-fed male rats by ultracentrifugation method at 62 mg/kg/day relative to control; type: functional
Outline: (§6)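 Cholesterol-fed male Sprague–Dawley rats, six per group, given drug in the diet ad libitum for 8 days. Serum lipoproteins separated by classical ultracentrifugation and HDL cholesterol measured by an enzymatic colorimetric method. Expressed as % change versus untreated controls, with significance set at p < 0.05.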

Rattus norvegicus [11] = assay: Weight gain in cholesterol-fed male rats at 55 mg/kg/day relative to control; type: functional; outline: as §4
Rattus norvegicus [12] = assay: Increase of HDL level in cholesterol-fed male rats by ultracentrifugation method at 55 mg/kg/day relative to control; type: functional; outline: as §6
Rattus norvegicus [13] = assay: Increase of HDL level in cholesterol-fed male rats by FPLC method at 55 mg/kg/day relative to control; type: functional; outline: as §5
Rattus norvegicus [14] = assay: Triglyceride level in cholesterol-fed male rats at 55 mg/kg/day relative to control; type: functional; outline: as §1
Rattus norvegicus [15] = assay: Increase of total cholesterol level in cholesterol-fed male rats at 55 mg/kg/day relative to control; type: functional; outline: as §3
Rattus norvegicus [16] = assay: Increase of Apolipoprotein A-I level in cholesterol-fed male rats at 55 mg/kg/day relative to control; type: functional; outline: as §2
Rattus norvegicus [17] = assay: Triglyceride level in cholesterol-fed male rats at 57 mg/kg/day relative to control; type: functional; outline: as §1
Rattus norvegicus [18] = assay: Increase of total cholesterol level in cholesterol-fed male rats at 57 mg/kg/day relative to control; type: functional; outline: as §3
Rattus norvegicus [19] = assay: Increase of Apolipoprotein A-I level in cholesterol-fed male rats at 57 mg/kg/day relative to control; type: functional; outline: as §2
Rattus norvegicus [20] = assay: Weight gain in cholesterol-fed male rats at 57 mg/kg/day relative to control; type: functional; outline: as §4
Rattus norvegicus [21] = assay: Increase of HDL level in cholesterol-fed male rats by FPLC method at 57 mg/kg/day relative to control; type: functional; outline: as §5
Rattus norvegicus [22] = assay: Increase of HDL level in cholesterol-fed male rats by ultracentrifugation method at 57 mg/kg/day relative to control; type: functional; outline: as §6
Hamster [23] = assay: Increase of HDL cholesterol in normal-fed hamster at 52 mg/kg/day; type: functional, Cricetulus griseus
Rattus norvegicus [24] = assay: Increase of Apolipoprotein A-I level in cholesterol-fed male rats at 79 mg/kg/day relative to control; type: functional; outline: as §2
Rattus norvegicus [25] = assay: Increase of HDL cholesterol in normal-fed rat at 80 mg/kg/day; type: functional
Cynomolgus monkey = assay: Increase of HDL cholesterol in chow-fed cynomolgus monkey at 12 mg/kg/day; type: functional, Macaca fascicularis
Rattus norvegicus [26] = assay: Increase of total cholesterol level in cholesterol-fed male rats at 79 mg/kg/day relative to control; type: functional; outline: as §3
Rattus norvegicus [27] = assay: Triglyceride level in cholesterol-fed male rats at 79 mg/kg/day relative to control; type: functional; outline: as §1
Rattus norvegicus [28] = assay: Increase of HDL level in cholesterol-fed male rats by FPLC method at 79 mg/kg/day relative to control; type: functional; outline: as §5
Hamster [29] = assay: Increase of HDL cholesterol in chow-fed hamster at 64 mg/kg/day; type: functional, Cricetulus griseus
Rhesus monkey = assay: Increase of HDL cholesterol in chow-fed rhesus monkey at 12 mg/kg/day; type: functional, Macaca mulatta
Rattus norvegicus [30] = assay: Weight gain in cholesterol-fed male rats at 79 mg/kg/day relative to control; type: functional; outline: as §4
Canis familiaris = assay: Increase of HDL cholesterol in normal-fed dog at 35 mg/kg/day; type: functional, Canis lupus familiaris
Rattus norvegicus [31] = assay: Increase of HDL level in cholesterol-fed male rats by ultracentrifugation method at 79 mg/kg/day relative to control; type: functional
Outline: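 Compound given in the diet, ad libitum, to groups of six male Sprague–Dawley rats on a cholesterol diet for 8 days. Serum lipoproteins were separated by classical ultracentrifugation, and HDL cholesterol was quantitated by an enzymatic colorimetric method. Results are reported as % change relative to untreated controls, with significance at p < 0.05 versus controls.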

## CC[C@H]1CCCCN1/C(S)=N/c1cc(Cl)ccc1C
Rattus norvegicus [1]
  Activity: -56%
Rattus norvegicus [2]
  Activity: 39%
Rattus norvegicus [3]
  Activity: 126%
Rattus norvegicus [4]
  Activity: -88%
Rattus norvegicus [5]
  Activity: 85%
[6]
  pEC50: < 4.00
Rattus norvegicus [7]
  Activity: 129%
Rattus norvegicus [8]
  Activity: 404%
[9]
  pEC50: < 4.00
Rattus norvegicus [10]
  Activity: 124%

## Cc1ccc(Cl)cc1/N=C(\S)NCCO
Rattus norvegicus [11]
  Activity: -104%
Rattus norvegicus [12]
  Activity: 75%
Rattus norvegicus [13]
  Activity: 241%
Rattus norvegicus [14]
  Activity: -53%
Rattus norvegicus [15]
  Activity: 39%
Rattus norvegicus [16]
  Activity: 48%

## CCC/N=C(\S)Nc1cc(F)ccc1C
Rattus norvegicus [17]
  Activity: -58%
Rattus norvegicus [18]
  Activity: 54%
Rattus norvegicus [19]
  Activity: 18%
Rattus norvegicus [20]
  Activity: -77%
Rattus norvegicus [21]
  Activity: 312%
Rattus norvegicus [22]
  Activity: 152%

## Cc1ccc(Cl)cc1N/C(S)=N/CC(C)C
Hamster [23]
  Activity: 44%
Rattus norvegicus [24]
  Activity: 77%
Rattus norvegicus [25]
  Activity: 75%
Cynomolgus monkey
  Activity: 100%
Rattus norvegicus [26]
  Activity: -11%
Rattus norvegicus [27]
  Activity: -54%
[6]
  pEC50: < 4.00
Rattus norvegicus [28]
  Activity: 260%
Hamster [29]
  Activity: 15%
[9]
  pEC50: < 4.00
Rhesus monkey
  Activity: 75%
Rattus norvegicus [30]
  Activity: -12%
Canis familiaris
  Activity: 50%
Rattus norvegicus [31]
  Activity: 104%
